pIC50: −log10 of the molar value.

From ChEMBL document CHEMBL1124816, “Effect of structure on potency and selectivity in 2,6-disubstituted 4-(2-arylethenyl)phenol lipoxygenase inhibitors” (J Med Chem, 1990) come the findings set out here.

The target in one assay is T1, Polyunsaturated fatty acid 5-lipoxygenase (Homo sapiens, UniProt P09917).
T1 sequence (P09917 whole entry): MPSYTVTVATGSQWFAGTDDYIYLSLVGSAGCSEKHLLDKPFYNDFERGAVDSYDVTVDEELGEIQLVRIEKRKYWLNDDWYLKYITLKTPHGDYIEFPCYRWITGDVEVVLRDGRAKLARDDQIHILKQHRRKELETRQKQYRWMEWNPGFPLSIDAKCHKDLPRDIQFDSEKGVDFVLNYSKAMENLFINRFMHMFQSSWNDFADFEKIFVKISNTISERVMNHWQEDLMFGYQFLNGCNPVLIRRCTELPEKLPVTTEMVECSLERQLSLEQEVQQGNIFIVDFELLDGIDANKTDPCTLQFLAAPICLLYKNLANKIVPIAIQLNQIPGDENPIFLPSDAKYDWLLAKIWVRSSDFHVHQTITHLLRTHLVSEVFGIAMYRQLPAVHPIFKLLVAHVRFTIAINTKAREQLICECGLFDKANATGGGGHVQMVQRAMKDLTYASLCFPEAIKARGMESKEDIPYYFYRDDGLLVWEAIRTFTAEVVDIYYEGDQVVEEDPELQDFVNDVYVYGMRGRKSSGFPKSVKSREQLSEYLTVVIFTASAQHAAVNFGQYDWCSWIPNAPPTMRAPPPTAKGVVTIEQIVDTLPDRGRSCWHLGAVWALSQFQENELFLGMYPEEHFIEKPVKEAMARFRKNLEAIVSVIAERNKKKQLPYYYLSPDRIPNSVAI
Nature of the assay: Inhibition of human neutrophil 5-lipoxygenase.
In turn, `Cc1cc(/C=C/c2ccccc2Br)cc(C)c1O` gave a pIC50 of over 6.00.

In the case of `CCc1cc(/C=C/c2cccnc2)cc(CC)c1O`, the pIC50 was over 6.00.

`CCc1cc(/C=C/c2cccs2)cc(OC)c1O`: the pIC50 is 7.05.

Regarding `Cc1cc(/C=C/c2ccccc2C(F)(F)F)cc(C)c1O`, the pIC50 was over 6.00.

For the compound `COc1cc(/C=C/c2cccs2)cc(C)c1O`, the pIC50 was 7.07.

With `Cc1cc(/C=C/c2ccccc2C(=O)O)cc(C)c1O`, the pIC50 was under 6.00.

`Cc1cc(/C=C/c2c(F)cccc2F)cc(C)c1O` showed a pIC50 of over 6.00.

In the case of `Cc1cc(/C=C/c2ccc(C(C)C)cc2)cc(C)c1O`, the pIC50 was under 6.00.

For `Cc1cc(/C=C/c2cccc3ccccc23)cc(C)c1O`, the negative logarithm of the IC50 (pIC50) was over 6.00.

Compound `Cc1cc(/C=C/c2ccc(F)cc2F)cc(C)c1O` showed a pIC50 of over 6.00.

With `CC(C)(C)c1cc(/C=C/c2ccc(F)cc2)cc(C(C)(C)C)c1O`, the pIC50 was under 6.00.

Compound `Cc1cccc(/C=C/c2cc(C)c(O)c(C)c2)c1` showed a pIC50 of 6.89.

For the compound `CC(C)(C)c1cc(/C=C/c2cccnc2)cc(C(C)(C)C)c1O`, the pIC50 is 5.77.

Another assay concerns the target T2, Polyunsaturated fatty acid 5-lipoxygenase (Homo sapiens) (UniProt P09917).
T2 sequence (whole entry): T1 sequence (P09917 whole entry)
Nature of the assay: Inhibition of human neutrophil 5-lipoxygenase at the concentration of 0.1 uM. A digest of the protocol: (§1)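 5-LO activity measured in human peripheral blood leukocytes. Percent inhibition at a single test concentration is compared with untreated control, with significance by ANOVA and Tukey's multiple comparisons test (p < 0.05).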
As for `CCc1cc(/C=C/c2cccnc2)cc(CC)c1O`, the inhibition was 36%.

The target in the next assay is T2, Polyunsaturated fatty acid 5-lipoxygenase (Homo sapiens). Put plainly: (§2) Inhibition of human neutrophil 5-lipoxygenase at the concentration of 1 uM. A digest of the protocol: as §1
`CCc1cc(/C=C/c2cccnc2)cc(CC)c1O` had an inhibition of 86%.

A further assay shares this target. The description is as §2. It counts as functional. The method, boiled down: as §1
In turn, `Cc1cc(/C=C/c2ccccc2C(=O)O)cc(C)c1O` registered an inhibition of 12%.

The next assay has the same target. Put plainly: Inhibition of lipoxygenase at the concentration of 0.1 uM. A digest of the protocol: as §1
As for `Cc1cc(/C=C/c2ccccc2Br)cc(C)c1O`, the inhibition is 26%.

Turning to `Cc1cc(/C=C/c2ccccc2C(F)(F)F)cc(C)c1O`, the inhibition came out at 14%.

In turn, `Cc1cc(/C=C/c2c(F)cccc2F)cc(C)c1O` showed an inhibition of 12%.

As to `Cc1cc(/C=C/c2ccc(C(C)C)cc2)cc(C)c1O`, the inhibition is 11%.

As to `Cc1cc(/C=C/c2cccc3ccccc23)cc(C)c1O`, the inhibition worked out at 27%.

In the case of `Cc1cc(/C=C/c2ccc(F)cc2F)cc(C)c1O`, the inhibition turned out to be 25%.

As for `CC(C)(C)c1cc(/C=C/c2ccc(F)cc2)cc(C(C)(C)C)c1O`, the inhibition was 24%.

The next assay has the same target. Nature of the assay: Inhibition of lipoxygenase at the concentration of 1 uM. The method, boiled down: as §1
`Cc1cc(/C=C/c2ccccc2Br)cc(C)c1O` returned an inhibition of 94%.

Regarding `Cc1cc(/C=C/c2ccccc2C(F)(F)F)cc(C)c1O`, the inhibition was 94%.

Consider `Cc1cc(/C=C/c2c(F)cccc2F)cc(C)c1O`, for which the inhibition was 96%.

Take `Cc1cc(/C=C/c2ccc(C(C)C)cc2)cc(C)c1O`: the inhibition was found to be 30%.

For `Cc1cc(/C=C/c2cccc3ccccc23)cc(C)c1O`, the inhibition amounted to 94%.

In the case of `Cc1cc(/C=C/c2ccc(F)cc2F)cc(C)c1O`, the inhibition came to 100%.

The compound `CC(C)(C)c1cc(/C=C/c2ccc(F)cc2)cc(C(C)(C)C)c1O` gave an inhibition of 18%.

Another assay is filed under the species Cavia porcellus. Nature of the assay: Inhibition of cell influx (total cells) in guinea pig. In kind it is functional. The method, boiled down: (§3)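 Male Hartley guinea pigs (250–300 g), ovalbumin-sensitized, fasted, pretreated 60 min before challenge with pyrilamine (10 mg/kg ip), indomethacin (10 mg/kg ip) and test agent (ip as 5% Tween 80 suspension). Challenged with aerosolized ovalbumin; 4 h later anesthetized and exsanguinated for late-phase inflammatory cell influx counts (total cells, PMN).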
In turn, `CC(C)(C)c1cc(/C=C/c2cccnc2)cc(C(C)(C)C)c1O` registered an Inhibition of 0%.

A further assay relates to Cavia porcellus. Put plainly: Inhibition of antigen-induced ileukotriene-mediated bronchoconstriction in conscious guinea pig at the dose of 300mg/Kg, po. In kind it is functional.
Turning to `CC(C)(C)c1cc(/C=C/c2cccnc2)cc(C(C)(C)C)c1O`, the inhibition in vivo at 300 mg/kg was determined as 7.7%.

The next assay deals with Cavia porcellus. Put plainly: Inhibition of antigen-induced leukotriene-mediated bronchoconstriction in conscious guinea pig at the dose of 100mg/Kg, po. In kind it is functional.
Regarding `CC(C)(C)c1cc(/C=C/c2cccnc2)cc(C(C)(C)C)c1O`, the inhibition in vivo at 100 mg/kg is -2%.

The subject of a further assay is Cavia porcellus. Put plainly: Inhibition of antigen-induced leukotriene-mediated bronchoconstriction in conscious guinea pig at the dose of 30mg/Kg, ip. In kind it is functional. A digest of the protocol: (§4)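 Male Hartley guinea pigs (250–300 g), actively ovalbumin-sensitized, fasted 18 h, anesthetized, pleural pressure transducer fitted. Dosed 60 min before aerosolized ovalbumin challenge with pyrilamine (10 mg/kg ip), indomethacin (10 mg/kg ip) and test agent (ip as 5% Tween 80 suspension). Head-out plethysmography after recovery; Cdyn mean change from baseline over 5–15 min post-challenge vs controls; 5–10 animals per dose; Dunnett's test.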
With `CCc1cc(/C=C/c2cccs2)cc(OC)c1O`, the inhibition in vivo at 30 mg/kg was 51%.

Turning to `COc1cc(/C=C/c2cccs2)cc(C)c1O`, the inhibition in vivo at 30 mg/kg came out at 41%.

A further assay deals with Cavia porcellus. Put plainly: Inhibition of antigen-induced leukotriene-mediated bronchoconstriction in conscious guinea pig at the dose of 30mg/Kg, ip. It counts as functional. The method, boiled down: as §4
`Cc1cccc(/C=C/c2cc(C)c(O)c(C)c2)c1`: the inhibition in vivo at 30 mg/kg was determined as 49%.

The next assay relates to Cavia porcellus. Put plainly: Inhibition of antigen-induced leukotriene-mediated bronchoconstriction in conscious guinea pig at the dose of 30mg/Kg, po. In kind it is functional.
Consider `CC(C)(C)c1cc(/C=C/c2cccnc2)cc(C(C)(C)C)c1O`, for which the inhibition in vivo at 30 mg/kg was -24%.

The next assay deals with Cavia porcellus. Nature of the assay: Inhibition of antigen-induced leukotriene-mediated bronchoconstriction in conscious guinea pigat the dose of 100mg/Kg, ip. In kind it is functional. A digest of the protocol:
as §4
`CC(C)(C)c1cc(/C=C/c2cccnc2)cc(C(C)(C)C)c1O`: the inhibition in vivo at 100 mg/kg amounted to 10%.

In the next assay the target is T3, Cyclooxygenase (Homo sapiens, UniProt P35354+P23219). Put plainly: Inhibition of human platelet Prostaglandin G/H synthase.
Compound `Cc1cc(/C=C/c2ccccc2Br)cc(C)c1O` showed an IC50 of under 1000 nM.

In turn, `CCc1cc(/C=C/c2cccnc2)cc(CC)c1O` came in with an IC50 of under 10000 nM.

`CCc1cc(/C=C/c2cccs2)cc(OC)c1O` registered an IC50 of 1400 nM.

`Cc1cc(/C=C/c2ccccc2C(F)(F)F)cc(C)c1O` displayed an IC50 of under 1000 nM.

As to `COc1cc(/C=C/c2cccs2)cc(C)c1O`, the IC50 was 3100 nM.

As to `Cc1cc(/C=C/c2ccccc2C(=O)O)cc(C)c1O`, the IC50 was over 10000 nM.

Consider `Cc1cc(/C=C/c2c(F)cccc2F)cc(C)c1O`, for which the IC50 was under 1000 nM.

`Cc1cc(/C=C/c2ccc(C(C)C)cc2)cc(C)c1O` returned an IC50 of 1400 nM.

Turning to `Cc1cc(/C=C/c2ccc(F)cc2F)cc(C)c1O`, the IC50 amounted to 710 nM.

`CC(C)(C)c1cc(/C=C/c2ccc(F)cc2)cc(C(C)(C)C)c1O` registered an IC50 of 610 nM.

Compound `Cc1cccc(/C=C/c2cc(C)c(O)c(C)c2)c1` returned an IC50 of 2500 nM.

Tested on in another assay: not listed separately
Put plainly: (§5) Inhibition of human platelet Prostaglandin G/H synthase at the concentration of 10 uM. The method, boiled down: (§6)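 CO activity measured in human platelets. Percent inhibition at a single test concentration is compared with untreated control, with significance by ANOVA and Tukey's multiple comparisons test (p < 0.05).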
`Cc1cc(/C=C/c2ccccc2Br)cc(C)c1O` returned an inhibition of 91%.

`Cc1cc(/C=C/c2ccccc2C(F)(F)F)cc(C)c1O` registered an inhibition of 72%.

Consider `Cc1cc(/C=C/c2ccccc2C(=O)O)cc(C)c1O`, for which the inhibition turned out to be 25%.

`Cc1cc(/C=C/c2c(F)cccc2F)cc(C)c1O` came in with an inhibition of 94%.

The next assay has as its target T3, Cyclooxygenase. The description is as §5. In kind it is functional. The method, boiled down:
as §6
The compound `CCc1cc(/C=C/c2cccnc2)cc(CC)c1O` had an inhibition of 82%.

In another assay the target is T3, Cyclooxygenase. Put plainly: (§7) Inhibition of human platelet Prostaglandin G/H synthase at the concentration of 1 uM. The method, boiled down:
as §6
`Cc1cc(/C=C/c2ccccc2Br)cc(C)c1O`: the inhibition is 84%.

As to `Cc1cc(/C=C/c2ccccc2C(F)(F)F)cc(C)c1O`, the inhibition was found to be 76%.

`Cc1cc(/C=C/c2ccccc2C(=O)O)cc(C)c1O` came in with an inhibition of 16%.

As for `Cc1cc(/C=C/c2c(F)cccc2F)cc(C)c1O`, the inhibition turned out to be 73%.

Another assay concerns the target T3, Cyclooxygenase. The description is as §7. It counts as functional. The method, boiled down: as §6
`CCc1cc(/C=C/c2cccnc2)cc(CC)c1O` returned an inhibition of 20%.

For the next assay, the species on record is Cavia porcellus. Put plainly: Inhibition of cell influx (PMN) in guinea pig. In kind it is functional. The method, boiled down: as §3
In the case of `CC(C)(C)c1cc(/C=C/c2cccnc2)cc(C(C)(C)C)c1O`, the Inhibition is listed as 0%.
